# PMC6645658 (ACS Omega, 2017)
# Assay: In vivo rat BBB penetration
# Outline: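 Rats were dosed iv, and plasma and brain tissue were sampled at 0.25 h after dosing. Plasma concentration is in ng/mL and brain concentration in ng/g. Kp-unbound was derived using the unbound fractions measured in rat plasma and rat brain tissue, and was used to judge blood-brain barrier penetration.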
compound,measurement,setting,value
"COc1ccsc1CNCC[C@@]1(c2ccccn2)CCOC2(CCCC2)C1 [TRV130, [(3-methoxythiophen-2-yl)methyl]({2-[(9R)-9-(pyridine-2yl)-6-oxaspiro-[4,5]decan-9-yl]ethyl})amine]",concentration at 0.25 h,"brain, iv",315 ng/g
same,Kp at 0.25 h,"brain/plasma, intravenous",0.936
